Reference: ChEMBL document CHEMBL1124792, “Synthesis and structure-activity relationships of 5-substituted 6,8-difluoroquinolones, including sparfloxacin, a new quinolone antibacterial agent with improved potency” (1990)
In brackets after ≈: the same amount, converted by molar mass.

Key:
Format in all cases: functional
Enterobacter cloacae = assay: In vitro antibacterial activity against Enterobacter cloacae 963
Mus musculus [1] = species: Mus musculus; assay: Oral efficacy against Pseudomonas aeruginosa 12 on Systemic Infections in Mice
Summary of the method: (§1)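 Groups of at least 10 male Std-ddY mice (20 ± 2 g) were infected ip, with S. pyogenes A65 at 3×10^7 cells or P. aeruginosa 12 at 4×10^3 cells. Compounds were suspended in 0.2% sodium carboxymethylcellulose and given orally at 0 and 6 h postinfection. The result is reported as ED50 in mg/kg.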

Enterococcus faecalis = assay: In vitro antibacterial activity against Streptococcus faecalis 2473
Summary of the method: (§2)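 Two-fold agar dilution MIC on Mueller-Hinton agar (pH 7.4), following the Japan Society of Chemotherapy MIC Committee method. Inoculum was about 10⁶ CFU, and growth was read after 20 h at 37 °C. MIC is reported in µg/mL.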

Mus musculus [2] = species: Mus musculus; assay: Oral efficacy against Streptococcus pyogenes A65 on Systemic Infections in Mice; summary of the method: as §1
Moraxella bovis = assay: In vitro antibacterial activity against glucose nonfermenter Moraxella bovis P-7101; summary of the method: as §2
Staphylococcus aureus [3] = assay: In vitro antibacterial activity against Staphylococcus aureus 50774; summary of the method: as §2
Staphylococcus aureus [4] = assay: In vitro antibacterial activity against Staphylococcus aureus 209P JC-1; summary of the method: as §2
Klebsiella pneumoniae = assay: In vitro antibacterial activity against Klebsiella pneumoniae 13; summary of the method: as §2
Escherichia coli [5] = assay: In vitro antibacterial activity against Escherichia coli NIHJ JC-2; summary of the method: as §2
Pseudomonas aeruginosa [6] = assay: In vitro antibacterial activity against Pseudomonas aeruginosa 12; summary of the method: as §2
Streptococcus pyogenes = assay: In vitro antibacterial activity against Streptococcus pyogenes A65; summary of the method: as §2
Escherichia coli [7] = assay: In vitro antibacterial activity against Escherichia coli P-5101; summary of the method: as §2
Pseudomonas aeruginosa [8] = assay: In vitro antibacterial activity against Pseudomonas aeruginosa IFO 3445; summary of the method: as §2
Serratia marcescens [9] = assay: In vitro antibacterial activity against Serratia marcescens S-9
Summary of the method: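 MIC (µg/mL) by 2-fold agar dilution on Mueller-Hinton agar (pH 7.4), following the Japan Society of Chemotherapy MIC Committee method. Inoculum of about 10⁶ CFU. Growth was read after 20 h at 37 °C.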

[10] = test system: Staphylococcus epidermidis; assay: In vitro antibacterial activity against Streptococcus epidermis 8; summary of the method: as §2
Serratia marcescens [11] = assay: In vitro antibacterial activity against Serratia marcescence S-9; summary of the method: as §2
Serratia marcescens [12] = assay: In vitro antibacterial activity against Serratia marcescene S-9; summary of the method: as §2

MIC (Enterobacter cloacae) [µg/mL]	MIC (Enterococcus faecalis) [µg/mL]	MIC (Moraxella bovis) [µg/mL]	MIC (Staphylococcus aureus [3]) [µg/mL]	MIC (Staphylococcus aureus [4]) [µg/mL]	MIC (Klebsiella pneumoniae) [µg/mL]	MIC (Escherichia coli [5]) [µg/mL]	MIC (Pseudomonas aeruginosa [6]) [µg/mL]	MIC (Streptococcus pyogenes) [µg/mL]	MIC (Escherichia coli [7]) [µg/mL]	MIC (Pseudomonas aeruginosa [8]) [µg/mL]	MIC [10] [µg/mL]	MIC (Serratia marcescens [11]) [µg/mL]	MIC (Serratia marcescens [12]) [µg/mL]	SMILES	ED50 (Mus musculus [1]) [mg/kg]	ED50 (Mus musculus [2]) [mg/kg]	MIC (Serratia marcescens [9]) [µg/mL]
0.025 (≈ 0.0661 µM)	0.78 (≈ 2.06 µM)	0.39 (≈ 1.03 µM)	0.05 (≈ 0.132 µM)	0.1 (≈ 0.264 µM)	0.05 (≈ 0.132 µM)	0.0125 (≈ 0.033 µM)	0.2 (≈ 0.529 µM)	0.39 (≈ 1.03 µM)	0.0125 (≈ 0.033 µM)	1.56 (≈ 4.12 µM)	0.05 (≈ 0.132 µM)			CN1CCN(c2c(F)c(N)c3c(=O)c(C(=O)O)cn(C4CC4)c3c2F)CC1	2.18	22.9	0.1 (≈ 0.264 µM)
0.05 (≈ 0.127 µM)	0.78 (≈ 1.99 µM)	0.39 (≈ 0.994 µM)	0.05 (≈ 0.127 µM)	0.05 (≈ 0.127 µM)	0.05 (≈ 0.127 µM)	0.0125 (≈ 0.0319 µM)	0.39 (≈ 0.994 µM)	0.39 (≈ 0.994 µM)	0.0125 (≈ 0.0319 µM)	0.39 (≈ 0.994 µM)	0.05 (≈ 0.127 µM)	0.2 (≈ 0.51 µM)		C[C@@H]1CN(c2c(F)c(N)c3c(=O)c(C(=O)O)cn(C4CC4)c3c2F)C[C@H](C)N1 [SPARFLOXACIN]	1.57	3.36	
0.025 (≈ 0.0631 µM)	0.39 (≈ 0.984 µM)	0.39 (≈ 0.984 µM)	0.0125 (≈ 0.0315 µM)	0.025 (≈ 0.0631 µM)	0.025 (≈ 0.0631 µM)	0.0063 (≈ 0.0159 µM)	0.2 (≈ 0.505 µM)	0.2 (≈ 0.505 µM)	0.0063 (≈ 0.0159 µM)	0.39 (≈ 0.984 µM)	0.0125 (≈ 0.0315 µM)	0.1 (≈ 0.252 µM)		Nc1c(F)c(N2CCNC(CF)C2)c(F)c2c1c(=O)c(C(=O)O)cn2C1CC1 (stereo unspecified)	7.02	17.4	
0.05 (≈ 0.123 µM)	0.39 (≈ 0.96 µM)	0.78 (≈ 1.92 µM)	0.025 (≈ 0.0615 µM)	0.05 (≈ 0.123 µM)	0.1 (≈ 0.246 µM)	0.025 (≈ 0.0615 µM)	0.39 (≈ 0.96 µM)	0.39 (≈ 0.96 µM)	0.0125 (≈ 0.0308 µM)	0.78 (≈ 1.92 µM)	0.05 (≈ 0.123 µM)	0.2 (≈ 0.492 µM)		C[C@@H]1CN(c2c(F)c(N)c3c(=O)c(C(=O)O)cn(C4CC4)c3c2F)C[C@H](C)N1C	2.21	5.64	
0.025 (≈ 0.0656 µM)	3.13 (≈ 8.21 µM)	1.56 (≈ 4.09 µM)	0.2 (≈ 0.524 µM)	0.2 (≈ 0.524 µM)	0.05 (≈ 0.131 µM)	0.0125 (≈ 0.0328 µM)	0.78 (≈ 2.05 µM)	1.56 (≈ 4.09 µM)	0.0063 (≈ 0.0165 µM)	0.78 (≈ 2.05 µM)	0.2 (≈ 0.524 µM)		0.2 (≈ 0.524 µM)	CC1CN(c2c(F)c(F)c3c(=O)c(C(=O)O)cn(C4CC4)c3c2F)CCN1 (stereo unspecified)	2.46	17.3	
0.05 (≈ 0.138 µM)	0.78 (≈ 2.15 µM)	0.78 (≈ 2.15 µM)	0.1 (≈ 0.275 µM)	0.2 (≈ 0.55 µM)	0.05 (≈ 0.138 µM)	0.025 (≈ 0.0688 µM)	0.39 (≈ 1.07 µM)	0.39 (≈ 1.07 µM)	0.0125 (≈ 0.0344 µM)	0.78 (≈ 2.15 µM)	0.1 (≈ 0.275 µM)			CN1CCN(c2c(F)cc3c(=O)c(C(=O)O)cn(C4CC4)c3c2F)CC1	2.18	8.84	0.1 (≈ 0.275 µM)
0.05 (≈ 0.132 µM)	1.56 (≈ 4.11 µM)	1.56 (≈ 4.11 µM)	0.2 (≈ 0.527 µM)	0.2 (≈ 0.527 µM)	0.1 (≈ 0.264 µM)	0.025 (≈ 0.0659 µM)	0.78 (≈ 2.06 µM)	0.78 (≈ 2.06 µM)	0.025 (≈ 0.0659 µM)	0.78 (≈ 2.06 µM)	0.1 (≈ 0.264 µM)	0.1 (≈ 0.264 µM)		CC1CN(c2c(F)c(O)c3c(=O)c(C(=O)O)cn(C4CC4)c3c2F)CCN1 (stereo unspecified)	5.97	12.5	

SMILES	MIC (Enterobacter cloacae) [µg/mL]	MIC (Enterococcus faecalis) [µg/mL]	MIC (Moraxella bovis) [µg/mL]	MIC (Staphylococcus aureus [3]) [µg/mL]	MIC (Staphylococcus aureus [4]) [µg/mL]	MIC (Klebsiella pneumoniae) [µg/mL]	MIC (Escherichia coli [5]) [µg/mL]	MIC (Pseudomonas aeruginosa [6]) [µg/mL]	MIC (Streptococcus pyogenes) [µg/mL]	MIC (Escherichia coli [7]) [µg/mL]	MIC (Pseudomonas aeruginosa [8]) [µg/mL]	MIC [10] [µg/mL]	MIC (Serratia marcescens [11]) [µg/mL]	MIC (Serratia marcescens [12]) [µg/mL]	ED50 (Mus musculus [1]) [mg/kg]	ED50 (Mus musculus [2]) [mg/kg]	MIC (Serratia marcescens [9]) [µg/mL]
CC1COc2c(N3CCN(C)CC3)c(F)cc3c(=O)c(C(=O)O)cn1c23 (stereo unspecified) [OFLOXACIN]	0.1 (≈ 0.277 µM)	1.56 (≈ 4.32 µM)	1.56 (≈ 4.32 µM)	0.2 (≈ 0.553 µM)	0.78 (≈ 2.16 µM)	0.1 (≈ 0.277 µM)			0.39 (≈ 1.08 µM)	0.05 (≈ 0.138 µM)	1.56 (≈ 4.32 µM)	0.2 (≈ 0.553 µM)			6.62	10.8	0.2 (≈ 0.553 µM)
O=C(O)c1cn(C2CC2)c2c(F)c(N3CCNCC3)c(F)cc2c1=O	0.025 (≈ 0.0716 µM)	0.78 (≈ 2.23 µM)	0.39 (≈ 1.12 µM)	0.05 (≈ 0.143 µM)		0.0125 (≈ 0.0358 µM)		0.05 (≈ 0.143 µM)	0.2 (≈ 0.573 µM)	0.0031 (≈ 0.00887 µM)	0.2 (≈ 0.573 µM)	0.025 (≈ 0.0716 µM)			1.22	20.5	0.025 (≈ 0.0716 µM)
